Test results from BindingDB's records for doi:10.1021/acs.jmedchem.7b00976 (Leipzig University, 2017).
pEC50, pKi: −log10 of the molar value.

Key:
[1] = Positive allosteric modulation of human C-terminal eYFP-fused human NY1 receptor expressed in African green monkey COS7 cells co-expressing delta6Galphaqi4-myr assessed as potentiation of neuropeptide Y-mediated Ca2+ flux by measuring […] at 30 uM treated at 20 secs post baseline detection followed by addition of neuro
[2] = Positive allosteric modulation of human NY4 receptor expressed in African green monkey COS7 cells co-expressing delta6Galphaqi4-myr assessed as potentiation of pancreatic polypeptide induced-calcium flux by measuring pancreatic polypeptide pEC50 at 30 uM treated at 20 secs post baseline detection followed by addition of pancreatic polypeptide
[3] = target: T1, Neuropeptide Y receptor type 4 (Homo sapiens, UniProt P50391); assay: (§1) Positive allosteric modulation of human NY4 receptor expressed in African green monkey COS7 cells co-expressing delta6Galphaqi4-myr assessed as potentiation of peptide YY induced-calcium flux by measuring peptide YY EC50 at 30 uM treated at 20 secs post baseline detection followed by addition of peptide YY after 140 secs by Fluo2-AM fluorescent dye based-assay (Rvb = 2.6 nM)
How it was run: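 COS7 cells stably co-expressing human Y4R-eYFP fusion and chimeric Δ6Gαqi4-myr, seeded overnight in 96-well format; loaded with 2.4 μM Fluo2-AM in HBSS/20 mM HEPES/probenecid, 60 min at 37 °C. Two-addition FlexStation read (ex 485/em 525 nm): compound or DMSO after 20 s baseline, PYY at 140 s. Response as x-fold over basal, normalized to PP; duplicates, ≥3 independent experiments.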

[4] = target: T1, Neuropeptide Y receptor type 4; assay: Effect on neuropeptide Y-mediated displacement of 125I-pancreatic polypeptide from human C-terminal eYFP-tagged NY4 receptor expressed in HEK293 cell membranes assessed as neuropeptide Y pKi at 30 uM after 5 hrs by scintillation counting (Rvb = 7.9 +/- 0.2 No_unit)
[5] = target: T1, Neuropeptide Y receptor type 4; assay: Positive allosteric modulation of human C-terminal eYFP-tagged NY4 receptor expressed in HEK293 cells assessed as potentiation of pancreatic polypeptide-induced arrestin 3 recruitment by measuring pancreatic polypeptide pEC50 at 30 uM after 30 mins by BRET assay (Rvb = 8.3 +/- 0.12 No_unit)
[6] = Positive allosteric modulation of human NY4 receptor expressed in African green monkey COS7 cells co-expressing delta6Galphaqi4-myr assessed as potentiation of neuropeptide Y induced-calcium flux by measuring neuropeptide Y pEC50 at 30 uM treated at 20 secs post baseline detection followed by addition of neuropeptide Y after 140 secs by Fluo2
[7] = target: T2, Neuropeptide Y receptor type 2 (Homo sapiens, UniProt P49146); assay: ASSAY_NAME: ChEMBL_1668994 (CHEMBL4018882) DESCRIPTION: Positive allosteric modulation of human C-terminal eYFP-fused human NY2 receptor expressed in African green monkey COS7 cells co-expressing delta6Galphaqi4-myr assessed as potentiation of neuropeptide Y-mediated Ca2+ flux by measuring pancreatic polypeptide EC50 at 30 uM treated at 20 secs post baseline detection followed by addition of …
T2 sequence (P49146 whole entry): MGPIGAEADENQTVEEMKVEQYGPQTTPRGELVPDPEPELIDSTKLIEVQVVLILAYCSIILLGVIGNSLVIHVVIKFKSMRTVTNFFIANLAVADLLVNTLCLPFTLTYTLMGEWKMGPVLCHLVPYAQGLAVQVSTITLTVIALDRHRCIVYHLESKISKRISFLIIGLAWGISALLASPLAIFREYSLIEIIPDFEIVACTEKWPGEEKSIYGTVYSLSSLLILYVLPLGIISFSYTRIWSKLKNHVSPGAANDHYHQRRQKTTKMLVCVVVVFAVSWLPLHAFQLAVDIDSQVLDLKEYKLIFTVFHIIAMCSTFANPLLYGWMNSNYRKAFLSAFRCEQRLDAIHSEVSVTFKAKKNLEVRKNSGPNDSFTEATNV

[8] = Positive allosteric modulation of human C-terminal eYFP-tagged NY4 receptor expressed in HEK293 cells assessed as potentiation of neuropeptide Y-induced arrestin 3 recruitment by measuring neuropeptide Y EC50 at 30 uM after 30 mins by BRET assay (Rvb = 1380 nM)
[9] = target: T1, Neuropeptide Y receptor type 4; assay: Positive allosteric modulation of human C-terminal eYFP-tagged NY4 receptor expressed in HEK293 cells assessed as potentiation of pancreatic polypeptide-induced arrestin 3 recruitment by measuring pancreatic polypeptide EC50 at 30 uM after 30 mins by BRET assay (Rvb = 5.6 nM)
[10] = target: T1, Neuropeptide Y receptor type 4; assay: as §1, with “pEC50” for “EC50”, “8.6 +/- 0.08 No_unit)” for “2.6 nM)”
How it was run: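 COS7 cells stably co-expressing Y4R-eYFP and Δ6Gαqi4-myr were seeded overnight. They were loaded with 2.4 μM Fluo2-AM in HBSS/20 mM HEPES/[…] for 60 min at 37 °C, then kept in assay buffer. Fluorescence was read at ex 485/em 525 nm. Compound was added after a 20 s baseline and peptide at 140 s. Response was taken as x-fold over basal, normalized to the DMSO control, and fitted to an operational model of allosterism. Duplicates, at least three independent runs.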

[11] = target: T1, Neuropeptide Y receptor type 4; assay: Positive allosteric modulation of human C-terminal eYFP-tagged NY4 receptor expressed in HEK293 cells assessed as potentiation of peptide YY-induced arrestin 3 recruitment by measuring peptide YY EC50 at 30 uM after 30 mins by BRET assay (Rvb = 1600 nM)
[12] = target: T1, Neuropeptide Y receptor type 4; assay: Positive allosteric modulation of human C-terminal eYFP-tagged NY4 receptor expressed in HEK293 cells assessed as potentiation of peptide YY-induced arrestin 3 recruitment by measuring peptide YY pEC50 at 30 uM after 30 mins by BRET assay (Rvb = 5.8 +/- 0.20 No_unit)
[13] = target: T1, Neuropeptide Y receptor type 4; assay: Effect on peptide YY-mediated displacement of 125I-pancreatic polypeptide from human C-terminal eYFP-tagged NY4 receptor expressed in HEK293 cell membranes assessed as peptide YY pKi at 30 uM after 5 hrs by scintillation counting (Rvb = 8 +/- 0.2 No_unit)
[14] = target: T1, Neuropeptide Y receptor type 4; assay: ASSAY_NAME: ChEMBL_1668991 (CHEMBL4018879) DESCRIPTION: Positive allosteric modulation of human NY4 receptor expressed in African green monkey COS7 cells co-expressing delta6Galphaqi4-myr assessed as potentiation of pancreatic polypeptide induced-calcium flux by measuring pancreatic polypeptide EC50 at 30 uM treated at 20 secs post baseline detection followed by addition of pancreatic polypeptide …
[15] = Positive allosteric modulation of human NY4 receptor expressed in African green monkey COS7 cells co-expressing delta6Galphaqi4-myr assessed as potentiation of neuropeptide Y induced-calcium flux by measuring neuropeptide Y EC50 at 30 uM treated at 20 secs post baseline detection followed by addition of neuropeptide Y after 140 secs by Fluo2-
[16] = Positive allosteric modulation of human C-terminal eYFP-tagged NY4 receptor expressed in HEK293 cells assessed as potentiation of neuropeptide Y-induced arrestin 3 recruitment by measuring neuropeptide Y pEC50 at 30 uM after 30 mins by BRET assay (Rvb = 5.9 +/- 0.15 No_unit)

T1 sequence (P50391 whole entry C240R, the tested form may be a part): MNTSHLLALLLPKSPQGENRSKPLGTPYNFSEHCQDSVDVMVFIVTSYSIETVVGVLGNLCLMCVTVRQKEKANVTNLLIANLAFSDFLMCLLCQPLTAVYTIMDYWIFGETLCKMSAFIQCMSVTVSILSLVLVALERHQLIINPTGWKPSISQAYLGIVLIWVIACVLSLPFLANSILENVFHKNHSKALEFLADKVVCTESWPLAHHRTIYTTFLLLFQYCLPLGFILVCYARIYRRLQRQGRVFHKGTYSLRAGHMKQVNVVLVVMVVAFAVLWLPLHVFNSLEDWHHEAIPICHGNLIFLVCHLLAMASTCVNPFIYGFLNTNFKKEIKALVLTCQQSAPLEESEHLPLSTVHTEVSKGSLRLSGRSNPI

CC(C)(C)c1ccc(OC2CCCCC2O)cc1 (stereo unspecified)
pEC50 [1]: 10.40 | pEC50 [2]: 10.40 | pEC50 [3]: 9.30 | pKi [4]: 8.20 | pEC50 [5]: 8.40 | pEC50 [6]: 9.40 | pEC50 [7]: 10.20 | pEC50 [8]: 6.35 | pEC50 [9]: 8.35 | pEC50 [10]: 9.30 | pEC50 [11]: 6.07 | pEC50 [12]: 6.10 | pKi [13]: 8.20 | pEC50 [14]: 10.52 | pEC50 [15]: 9.40 | pEC50 [16]: 6.40
